Reference: ChEMBL document CHEMBL4177542, “A New Combination of a Pleuromutilin Derivative and Doxycycline for Treatment of Multidrug-Resistant Acinetobacter baumannii” (J Med Chem, 2017)
Converted amounts (≈) assume the structure as drawn.

Legend:
Staphylococcus aureus [1] = experiment: Growth inhibition of Staphylococcus aureus ATCC 25923 after 48 hrs by resazurin dye based microdilution method; format: functional; conditions: ATCC 25923, 48 h
Method in brief: (§1)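 Broth microdilution in tryptic soy broth. Mid-log cultures (OD600 0.5) treated with serial dilutions from a DMSO stock (1 mg per 100 μL) for 48 h at 37 °C. Resazurin (stock 0.02%) then added for 1 h at 37 °C. MIC is the lowest concentration staying blue; MBC is blue retained over 4 h (99.9% kill), with CFU plating when needed.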

Acinetobacter baumannii [2] = experiment: Synergistic bactericidal activity against Acinetobacter baumannii ATCC 19606 at 60:1 compound to doxycycline ratio after 48 hrs by resazurin dye based microdilution broth checkerboard method; format: functional; conditions: ATCC 19606 = CIP 70.34 = JCM 6841, 48 h, read-out: MBC99.9
Method in brief: (§2)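 Checkerboard broth microdilution of drug pairs in tryptic soy broth on mid-log cultures (OD 0.5), 48 h at 37 °C. Growth read by resazurin (pink growth, blue no growth). MBC is blue retained over 4 h, CFU plating where needed. ΣFIC = C_A/MIC_A + C_B/MIC_B, taken at the growth/no-growth interface wells; ΣFIC <0.5 counts as synergy.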

[3] = system: Mycobacterium tuberculosis; experiment: Bactericidal activity against Mycobacterium tuberculosis H37Rv after 48 hrs by resazurin dye based microdilution method; format: functional; conditions: read-out: MBC99.9
Acinetobacter baumannii [4] = experiment: Synergistic bactericidal activity against Acinetobacter baumannii ATCC 19606 at 2:1 compound to doxycycline ratio after 48 hrs by resazurin dye based microdilution broth checkerboard method; format: functional; conditions: ATCC 19606 = CIP 70.34 = JCM 6841, 48 h, read-out: MBC99.9; method in brief: as §2
Klebsiella pneumoniae = experiment: Synergistic bactericidal activity against Klebsiella pneumoniae ATCC 8047 at 35:1 compound to doxycycline ratio after 48 hrs by resazurin dye based microdilution broth checkerboard method; format: functional; conditions: ATCC 8047, 48 h, read-out: MBC99.9
Method in brief: (§3)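 Microdilution broth checkerboard of the compound combined with doxycycline, using the resazurin broth method (48 h, 37 °C, blue = no growth). ΣFIC = C_A/MIC_A + C_B/MIC_B, taken at the growth–no growth interface wells; ΣFIC below 0.5 is scored as synergy. MBC for the fixed-ratio combinations read as the 4 h resazurin endpoint.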

Staphylococcus aureus [5] = experiment: Synergistic antibacterial activity against Staphylococcus aureus ATCC 25923 at 2:1 compound to doxycycline ratio after 48 hrs by resazurin dye based microdilution broth checkerboard method; format: functional; conditions: ATCC 25923, 48 h; method in brief: as §2
[6] = Efflux ratio of apparent permeability in human Caco2 cells; format: ADME, cell-based; conditions: Caco-2
Pseudomonas aeruginosa [7] = experiment: Synergistic antibacterial activity against Pseudomonas aeruginosa ATCC 27853 at 60:1 compound to doxycycline ratio after 48 hrs by resazurin dye based microdilution broth checkerboard method; format: functional; conditions: ATCC 27853, 48 h; method in brief: as §2
Escherichia coli [8] = experiment: Synergistic bactericidal activity against Escherichia coli ATCC 10798 at 60:1 compound to doxycycline ratio after 48 hrs by resazurin dye based microdilution broth checkerboard method; format: functional; conditions: ATCC 10798, 48 h, read-out: MBC99.9; method in brief: as §2
Acinetobacter baumannii [9] = experiment: Potentiation of doxycycline-induced antimicrobial activity against Acinetobacter baumannii ATCC 19606 at 0.78 ug/ml in presence of 0.025 ug/ml doxycycline by microdilution broth checkerboard method; format: functional, ATCC 19606 = CIP 70.34 = JCM 6841
Method in brief: (§4)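 A. baumannii ATCC 19606 in a broth microdilution checkerboard with doxycycline, 96 concentration combinations. ΣFIC = C_A/MIC_A + C_B/MIC_B, taken for wells at the growth/no-growth interface; ΣFIC <0.5 counts as synergy.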

Acinetobacter baumannii [10] = experiment: Bactericidal activity against Acinetobacter baumannii ATCC 19606 after 48 hrs by resazurin dye based microdilution method; format: functional; conditions: ATCC 19606 = CIP 70.34 = JCM 6841, 48 h, read-out: MBC99.9
Method in brief: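 A. baumannii ATCC 19606 grown in tryptic soy broth, 37 °C with shaking, to mid-log (OD 0.5). Cultures treated with serial dilutions of inhibitor (DMSO stock 1 mg/100 μL), 48 h at 37 °C. Resazurin then added, 1 h at 37 °C with shaking. MIC is the lowest concentration staying blue; MBC is blue retained over 4 h, with CFU plating if needed (99.9% kill).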

Staphylococcus aureus [11] = experiment: Synergistic bactericidal activity against Staphylococcus aureus ATCC 25923 at 2:1 compound to doxycycline ratio after 48 hrs by resazurin dye based microdilution broth checkerboard method; format: functional; conditions: ATCC 25923, 48 h, read-out: MBC99.9; method in brief: as §2
Acinetobacter baumannii [12] = experiment: Synergistic antibacterial activity against multidrug-resistant Acinetobacter baumannii ATCC […] at 2:1 compound to doxycycline ratio after 48 hrs by resazurin dye based microdilution broth checkerboard method; format: functional; conditions: ATCC BAA 18002, 48 h; method in brief: as §3
Acinetobacter baumannii [13] = experiment: Synergistic bactericidal activity against Acinetobacter baumannii ATCC 19606 at 35:1 compound to doxycycline ratio after 48 hrs by resazurin dye based microdilution broth checkerboard method; format: functional; conditions: ATCC 19606 = CIP 70.34 = JCM 6841, 48 h, read-out: MBC99.9; method in brief: as §2
Escherichia coli [14] = experiment: Synergistic antibacterial activity against Escherichia coli ATCC 10798 at 60:1 compound to doxycycline ratio after 48 hrs by resazurin dye based microdilution broth checkerboard method; format: functional; conditions: ATCC 10798, 48 h; method in brief: as §2
Acinetobacter baumannii [15] = experiment: Potentiation of doxycycline-induced antimicrobial activity against Acinetobacter baumannii ATCC 19606 at 0.20 ug/ml in presence of 0.05 ug/ml doxycycline by microdilution broth checkerboard method; format: functional, ATCC 19606 = CIP 70.34 = JCM 6841; method in brief: as §4
Vero = experiment: Cytotoxicity against African green monkey Vero cells after 72 hrs by MTT assay; format: cell-based, Chlorocebus sabaeus; conditions: Chlorocebus sabaeus, Vero, 72 h; read-out: IC50
Method in brief: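 Vero (ATCC CCL-81) cells in Eagle's MEM with 10% FBS and penicillin-streptomycin, in 96-well plates. Serial dilutions from 0.78 to 200 μg/mL. Tunicamycin, colistin or tobramycin as controls on each plate. Viability by MTT, giving IC50.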

Acinetobacter baumannii [16] = experiment: Antibacterial activity against Acinetobacter baumannii ATCC 19606 infected in C57BL/6 mouse assessed as survival rate at 20 mg/kg, ip administered as single dose measured for 5 days (reference value: <20%); format: functional; conditions: ATCC 19606 = CIP 70.34 = JCM 6841, ip, 120 h
Method in brief: (§5)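 C57BL/6 mice (n = 5 per group; 4 untreated controls) infected intraperitoneally with A. baumannii ATCC19606 grown at 37 °C and collected by centrifugation, at a dose giving 75% death. Single intraperitoneal dose (2 to 60 mg/kg) given 1 h after infection. Mice monitored for 5 days, with death as the end point; survival rate recorded.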

Pseudomonas aeruginosa [17] = experiment: Synergistic bactericidal activity against Pseudomonas aeruginosa ATCC 27853 at 2:1 compound to doxycycline ratio after 48 hrs by resazurin dye based microdilution broth checkerboard method; format: functional; conditions: ATCC 27853, 48 h, read-out: MBC99.9; method in brief: as §2
Acinetobacter baumannii [18] = experiment: Synergistic bactericidal activity against multidrug-resistant Acinetobacter baumannii ATCC […] at 60:1 compound to doxycycline ratio […] by resazurin dye based microdilution broth checkerboard method; format: functional; conditions: read-out: MBC99.9
Acinetobacter baumannii [19] = experiment: Synergistic antibacterial activity against Acinetobacter baumannii ATCC 19606 infected in C57BL/6 mouse assessed as increase in survival rate at compound to doxycycline ratio of 35:1 administered ip as single dose measured for 5 days; format: functional; conditions: ATCC 19606 = CIP 70.34 = JCM 6841, ip, 120 h; method in brief: as §5
Pseudomonas aeruginosa [20] = experiment: Bactericidal activity against Pseudomonas aeruginosa ATCC 27853 after 48 hrs by resazurin dye based microdilution method; format: functional; conditions: ATCC 27853, 48 h, read-out: MBC99.9; method in brief: as §1
Acinetobacter baumannii [21] = experiment: Synergistic antibacterial activity against Acinetobacter baumannii ATCC 19606 at 2:1 compound to doxycycline ratio after 48 hrs by resazurin dye based microdilution broth checkerboard method; format: functional; conditions: ATCC 19606 = CIP 70.34 = JCM 6841, 48 h; method in brief: as §2

Work on `C=C[C@]1(C)C[C@@H](OC(=O)CSC(C)(C)CNC(=O)[C@H](N)C(C)C)[C@]2(C)[C@H](C)CC[C@]3(CC[C@@H](O)[C@H]32)[C@@H](C)[C@@H]1O` yielded an MIC (Staphylococcus aureus [1]) of 12.5 µg/mL (≈ 22.1 µM), an MBC (Acinetobacter baumannii [2]) of 2 µg/mL and an MBC [3] of 6.25 µg/mL (≈ 11 µM). It also gave an MBC (Acinetobacter baumannii [4]) of 2 µg/mL, an MBC (Klebsiella pneumoniae) of 1.56 µg/mL and an MIC (Staphylococcus aureus [5]) of 12.5 µg/mL. For the same molecule, the efflux ratio [6] was 5, the MIC (Pseudomonas aeruginosa [7]) was 12.5 µg/mL and the MBC (Escherichia coli [8]) was 1.56 µg/mL. The “fractional inhibitory concentration index (FICI)” value (Acinetobacter baumannii [9]) was 0.25 - 0.37, the MBC (Acinetobacter baumannii [10]) was 3.13 to 6.25 µg/mL (≈ 5.52 to 11 µM) and the MBC (Staphylococcus aureus [11]) was 25 µg/mL. For the same molecule, the MIC (Acinetobacter baumannii [12]) was 1.56 µg/mL, the MBC (Acinetobacter baumannii [13]) was 2 µg/mL and the MIC (Escherichia coli [14]) was 0.25 µg/mL. The “fractional inhibitory concentration index (FICI)” value (Acinetobacter baumannii [15]) was 0.28, the IC50 (Vero) was 45.3 µg/mL (≈ 79.9 µM) and the survival at 20 mg/kg (Acinetobacter baumannii [16]) was 100%. For the same molecule, the MBC (Pseudomonas aeruginosa [17]) was 12.5 µg/mL, the MBC (Acinetobacter baumannii [18]) was 6.25 µg/mL and the ED50 (Acinetobacter baumannii [19]) was under 2 mg/kg. For the same molecule, the MBC (Pseudomonas aeruginosa [20]) was over 25 µg/mL and the MIC (Acinetobacter baumannii [21]) was 0.5 µg/mL.
